What was measured:
[1] = Cytotoxicity against human embryo L02 cells assessed as cell viability after 48 hrs by MTT assay; type: cell-based; conditions: read-out: MTD
Summary of the method: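 Human embryo liver L-02 cells in RPMI-1640 with 10% heat-inactivated FBS, penicillin, streptomycin and L-glutamine, seeded at 2 × 10^4 cell/mL and grown 24 h at 37 C, 5% CO2. Medium replaced by serial dilutions of compound (from 1 mg/mL DMSO stock), 48 h exposure. MTT added for 4 h, formazan dissolved in DMSO, OD 570 nm. Viability = OD(compound)/OD(control) × 100; maximum nontoxic concentration derived.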

[2] = Cytoprotective activity in human embryo L02 cells assessed as inhibition of D-galactosamine-induced cytotoxicity at 6.25 ug/ml treated for 1 hr prior to D-galactosamine challenge measured after 48 hrs by MTT assay relative to control; type: functional
Summary of the method: (§1)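 L-02 human embryo liver cells in RPMI-1640 with 10% heat-inactivated FBS, penicillin, streptomycin, L-glutamine; seeded 2 × 10^4 cells/mL, grown 24 h at 37 °C, 5% CO2. Fresh medium with compound (diluted from 1 mg/mL DMSO stock) for 1 h, then 5 mM D-GalN for 48 h. MTT read at 570 nm; inhibition (%) = (OD compound − OD GalN control)/(OD blank − OD control) × 100; n = 3, mean ± SD.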

[3] = Cytoprotective activity in human embryo L02 cells assessed as inhibition of D-galactosamine-induced cytotoxicity at 12.5 ug/ml treated for 1 hr prior to D-galactosamine challenge measured after 48 hrs by MTT assay relative to control; type: functional; summary of the method: as §1
[4] = Cytoprotective activity in human embryo L02 cells assessed as inhibition of D-galactosamine-induced cytotoxicity at 3.13 ug/ml treated for 1 hr prior to D-galactosamine challenge measured after 48 hrs by MTT assay relative to control; type: functional; summary of the method: as §1
[5] = Cytoprotective activity in human embryo L02 cells assessed as inhibition of D-galactosamine-induced cytotoxicity at 1.56 ug/ml treated for 1 hr prior to D-galactosamine challenge measured after 48 hrs by MTT assay relative to control; type: functional; summary of the method: as §1

CC(C)[C@]1(CO)CC[C@@](C)([C@H]2[C@H](O)C[C@]3(C)[C@@H]2CC[C@@H]2[C@@]4(C)CC[C@H](O[C@@H]5O[C@H](CO)[C@@H](O)[C@H](O)[C@H]5O[C@@H]5O[C@H](CO)[C@@H](O)[C@H](O)[C@H]5O)C(C)(C)[C@@H]4CC[C@]23C)O1 [OPERCULINOSIDE A]
MNTC at 48 h [1]: 12.5 µg/mL | inhibition at 6.25 µg/mL [2]: -14.7% | inhibition at 12.5 µg/mL [3]: 46.7% | inhibition at 3.13 µg/mL [4]: -22.8%

CC(C)[C@]1(CO[C@@H]2O[C@H](CO)[C@@H](O)[C@H](O)[C@H]2O)CC[C@@](C)([C@H]2[C@H](O)C[C@]3(C)[C@@H]2CC[C@@H]2[C@@]4(C)CC[C@H](O[C@@H]5O[C@H](CO)[C@@H](O)[C@H](O)[C@H]5O[C@@H]5O[C@H](CO)[C@@H](O)[C@H](O)[C@H]5O)C(C)(C)[C@@H]4CC[C@]23C)O1 [OPERCULINOSIDE B]
MNTC at 48 h [1]: 100 µg/mL | inhibition at 6.25 µg/mL [2]: 10.4% | inhibition at 12.5 µg/mL [3]: -6.9% | inhibition at 3.13 µg/mL [4]: 3.5%

CC(C)(O)[C@@H]1CC[C@@](C)([C@H]2[C@H](O)C[C@]3(C)[C@@H]2CC[C@@H]2[C@@]4(C)CC[C@H](O[C@@H]5O[C@H](CO)[C@@H](O)[C@H](O)[C@H]5O[C@@H]5O[C@H](CO)[C@@H](O)[C@H](O)[C@H]5O)C(C)(C)[C@@H]4CC[C@]23C)O1 [OPERCULINOSIDE C]
MNTC at 48 h [1]: 50 µg/mL | inhibition at 6.25 µg/mL [2]: 69.5% | inhibition at 12.5 µg/mL [3]: 44.1% | inhibition at 3.13 µg/mL [4]: 16.7%

CC(C)(O[C@@H]1O[C@H](CO)[C@@H](O)[C@H](O)[C@H]1O)[C@@H]1CC[C@@](C)([C@H]2[C@H](O)C[C@]3(C)[C@@H]2CC[C@@H]2[C@@]4(C)CC[C@H](O[C@@H]5O[C@H](CO)[C@@H](O)[C@H](O)[C@H]5O[C@@H]5O[C@H](CO)[C@@H](O)[C@H](O)[C@H]5O)C(C)(C)[C@@H]4CC[C@]23C)O1 [OPERCULINOSIDE D]
MNTC at 48 h [1]: 100 µg/mL | inhibition at 6.25 µg/mL [2]: 6.3% | inhibition at 12.5 µg/mL [3]: 22.2% | inhibition at 3.13 µg/mL [4]: 5.5%

COc1cc(C2Oc3cc([C@H]4Oc5cc(O)cc(O)c5C(=O)[C@@H]4O)ccc3OC2CO)ccc1O (stereo not given in full) [SILIBININ]
inhibition at 1.56 µg/mL [5]: 10.1% | MNTC at 48 h [1]: 6.25 µg/mL | inhibition at 6.25 µg/mL [2]: 28.2% | inhibition at 3.13 µg/mL [4]: 33.4%
